Experimental data: ChEMBL document CHEMBL3994590, “In vitro activity and mode of action of distamycin analogues against African trypanosomes” (Eur J Med Chem, 2017)
Activity calls are given as the source filed them. The rule behind the calls is not given here.

Assays:
Leishmania infantum = assay: Inhibition of Leishmania infantum recombinant trypanothione synthetase using GSH/spermididine as substrate assessed as residual activity by measuring phosphate release from ATP at 30 uM after 15 mins by Biomol Green reagent based assay relative to control
Trypanosoma cruzi = assay: Inhibition of Trypanosoma cruzi recombinant trypanothione synthetase using GSH/spermididine as substrate assessed as residual activity by measuring phosphate release from ATP at 30 uM after 15 mins by Biomol Green reagent based assay relative to control
[1] = tested on: Trypanosoma brucei brucei; assay: Inhibition of Trypanosoma brucei brucei recombinant trypanothione synthetase using GSH/spermididine as substrate assessed as residual activity by measuring phosphate release from ATP at 30 uM after 15 mins by Biomol Green reagent based assay relative to control
[2] = tested on: Trypanosoma brucei brucei; assay: Antitrypanosomal activity against Trypanosoma brucei brucei 427 bloodstream forms at 5 uM after 24 hrs by propidium iodide dye based flow cytometry; format: functional; conditions: for inhibition of growth at 5 µM: Trypanosoma brucei, 427, 24 h, read-out: GI
In short: (§1)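 Bloodstream T. b. brucei 427 grown in HMI-9 with 10% FBS, penicillin/streptomycin, 37 °C, 5% CO2. Exponential-phase cells seeded at 5x10^5/mL; compounds added from DMSO stocks, 1% v/v DMSO final. […] Exposure 24 h, then diluted into PBS/1% glucose with 2 µg/mL PI and counted by flow cytometry. Viability given as % of DMSO-treated cell count.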

[3] = Selectivity index, ratio of EC50 for murine macrophage J774 cells to EC50 for Trypanosoma brucei brucei 427 bloodstream forms; format: toxicity; conditions: mouse; read-out: Ratio EC50
[4] = tested on: Trypanosoma brucei brucei; assay: Antitrypanosomal activity against Trypanosoma brucei brucei 427 bloodstream forms after 24 hrs by propidium iodide dye based flow cytometry; format: functional; conditions: Trypanosoma brucei, 427, 24 h; in short: as §1
[5] = tested on: Trypanosoma brucei brucei; assay: Antitrypanosomal activity against Trypanosoma brucei brucei 427 bloodstream forms at 30 uM after 24 hrs by propidium iodide dye based flow cytometry; format: functional; in short: as §1
[6] = tested on: Trypanosoma brucei brucei; assay: (§2) Antitrypanosomal activity against Trypanosoma brucei brucei 427 bloodstream forms infected CHO-K1 cells expressing redox biosensor rxYFP assessed as induction of rxYFP oxidation at 1 mM after 1 hr by propidium iodide based flow cytometry relative to control; format: functional
In short: (§3)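 CHO-K1 cells expressing rxYFP in DMEM with 10% FCS, given 400 µg/mL zeocin 48 h before the assay. Trypsinized cells seeded at 8x10^5/mL and treated in triplicate for 1 h at 37 °C with 1, 5 or 10 µM test compound, 1 mM menadione, H2O2 or DTT, or 1% DMSO. Some wells then given 1 mM DTT for 30 min. PI-negative cells analysed by flow cytometry (488/530 nm), as % reduction relative to DMSO.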

[7] = tested on: Trypanosoma brucei brucei; assay: as §2, with “preincubated for” for “after”, “hr followed by DTT addition measured after 30 mins” for “hr”; format: functional; in short: as §3
[8] = tested on: Trypanosoma brucei brucei; assay: Antitrypanosomal activity against Trypanosoma brucei brucei 427 bloodstream forms infected CHO-K1 cells expressing redox biosensor hGrx-roGFP2 assessed as induction of hGrx-roGFP2 oxidation at 1 mM after 1 hr by flow cytometric method; format: functional
In short: (§4)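 Parasites induced with oxytetracycline for 24 h, then moved to 1x10^6/200 µL without inducer. Treated in triplicate for 1 h at 37 °C with 78–310 nM test compound, 1 mM menadione, 15 µM nifurtimox, 1 mM DTT or 1% DMSO. Half then given 1 mM DTT for 30 min more. PI at 2 µg/mL added; biosensor read at 488/530 nm in PI-negative cells only, as % reduction relative to DMSO.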

[9] = tested on: Trypanosoma brucei brucei; assay: (§5) Antitrypanosomal activity against Trypanosoma brucei brucei 427 bloodstream forms infected CHO-K1 cells expressing redox biosensor hGrx-roGFP2 assessed as induction of hGrx-roGFP2 oxidation at 1 mM preincubated for 1 hr followed by DTT addition measured after 30 mins by flow cytometric method; format: functional; in short: as §4
[10] = tested on: Trypanosoma brucei brucei; assay: Antitrypanosomal activity against Trypanosoma brucei brucei 427 bloodstream forms assessed as induction of membrane damage at 77.5 to 310 nM by propidium iodide dye based flow cytometry; format: functional; conditions: TDE = time-dependent effect
In short: (§6)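 Bloodstream strain 427 at 5x10^5/mL in triplicate, exposed to 310, 155 or 77.5 nM, 0.001% v/v Triton X-100, 15 µM nifurtimox or 1% v/v DMSO. Incubated 0.5, 1, 2 or 4 h, then diluted into PBS/1% glucose. PI added at 2 µg/mL just before flow cytometry. Result is % PI-positive cells, mean ± SD (n=3), with one-way ANOVA and Dunnett's test against DMSO.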

[11] = tested on: Trypanosoma brucei brucei; assay: Antitrypanosomal activity against Trypanosoma brucei brucei 427 bloodstream forms assessed as induction of membrane damage at 310 nM parasite preincubated with 125 to 500 uM DFO for 3 hrs followed by test compound addition measured after 3 hrs by propidium iodide dye based flow cytometry relative to control; format: functional
In short: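 Strain 427 at 1x10^6/mL in triplicate at 37 °C. Arm A: 0.31 µM test compound with 100 µM DFO or bipyridine for 2 h. Arm B: DFO at 125–500 µM for 3 h, then 0.31 µM test compound for a further 3 h. Membrane integrity read by PI staining and flow cytometry; mean ± SD (n=3).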

[12] = tested on: Trypanosoma brucei brucei; assay: Antitrypanosomal activity against Trypanosoma brucei brucei 427 bloodstream forms assessed as induction of membrane damage at 310 nM after 3 hrs by propidium iodide dye based flow cytometry relative to control; format: functional
[13] = tested on: Trypanosoma brucei brucei; assay: Antitrypanosomal activity against Trypanosoma brucei brucei 427 bloodstream forms assessed as increase in intracellular free iron level at 3.1 uM co-incubated with DFO after 1 hr by PhenGreen SK diacetate reagent based flow cytometry; format: functional, cell-based
In short: (§7)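 Strain 427 at 2x10^6/mL in triplicate with 3.1 µM test compound, with or without 10 or 100 µM deferoxamine or bipyridine; 1% DMSO control. After 40 min at 37 °C/5% CO2, PhenGreen SK diacetate added at 10 µM for 20 min more. Cells diluted in PBS/1% glucose and probe fluorescence (ex 488 nm) read by flow cytometry; mean ± SD (n=3).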

[14] = tested on: Trypanosoma brucei brucei; assay: Antitrypanosomal activity against Trypanosoma brucei brucei 427 bloodstream forms assessed as increase in intracellular free iron level at 3.1 uM after 1 hr by PhenGreen SK diacetate reagent based flow cytometry; format: functional; in short: as §7
[15] = tested on: Trypanosoma brucei brucei; assay: Antitrypanosomal activity against Trypanosoma brucei brucei 427 bloodstream forms assessed as induction of membrane damage at 310 nM after 2 hrs by propidium iodide dye based flow cytometry relative to control; format: functional; in short: as §6
[16] = tested on: Trypanosoma brucei brucei; assay: Antitrypanosomal activity against Trypanosoma brucei brucei 427 bloodstream forms assessed as induction of membrane damage at 155 nM after 2 to 4 hrs by propidium iodide dye based flow cytometry; format: functional; in short: as §6
[17] = tested on: Trypanosoma brucei brucei; assay: (§8) Antitrypanosomal activity against Trypanosoma brucei brucei 427 bloodstream forms infected CHO-K1 cells expressing redox biosensor rxYFP assessed as induction of rxYFP oxidation at 1 to 10 uM after 1 hr by propidium iodide based flow cytometry relative to control; format: functional; in short: as §3
[18] = tested on: Trypanosoma brucei brucei; assay: Antitrypanosomal activity against Trypanosoma brucei brucei 427 bloodstream forms assessed as induction of membrane damage at 310 nM after 2 to 4 hrs by propidium iodide dye based flow cytometry; format: functional; in short: as §6
[19] = tested on: Trypanosoma brucei brucei; assay: Antitrypanosomal activity against Trypanosoma brucei brucei 427 bloodstream forms assessed as increase in intracellular free iron level at 3.1 uM co-incubated with bipyridine for 1 hr by PhenGreen SK diacetate reagent based flow cytometry
[20] = tested on: Trypanosoma brucei brucei; assay: as §5, with “77.5 to 310 nM” for “1 mM”; format: functional; in short: as §4
[21] = tested on: Trypanosoma brucei brucei; assay: Antitrypanosomal activity against Trypanosoma brucei brucei 427 bloodstream forms assessed as induction of mitochondrial damage at 0.31 uM preincubated for 30 mins followed by addition of Mitotracker red CM-H2XRos further incubated for 30 mins and measured by epifluorescence microscopy; format: functional
In short: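 Strain 427 at 1x10^6/mL treated with 0.31 µM test compound for 30 min. MitoTracker Red CM-H2XRos then added at 250 nM for 30 min more. Cells centrifuged, PBS-washed, fixed in 4% paraformaldehyde for 18 min, mounted with DAPI. Mitochondrial morphology and staining intensity compared with 1% DMSO-treated cells by fluorescence microscopy.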

[22] = tested on: Trypanosoma brucei brucei; assay: Antitrypanosomal activity against Trypanosoma brucei brucei 427 bloodstream forms assessed as decrease in parasite levels with discrete lysosomal signal at 0.31 uM preincubated for 30 mins followed by addition of Lysotracker red DND-99 further incubated for 30 mins and measured by epifluorescence microscopy relative to control; format: functional
[23] = tested on: Trypanosoma brucei brucei; assay: Antitrypanosomal activity against Trypanosoma brucei brucei 427 bloodstream forms assessed as membrane damage in presence of bipyridine at 0.31 uM after 2 hr by propidium iodide staining-based flow cytometry
[24] = tested on: Trypanosoma brucei brucei; assay: as §8, with “at” for “at 1 to”, “preincubated for” for “after”, “hr followed by DTT addition measured after 30 mins” for “hr”; format: functional; in short: as §3
[25] = tested on: Trypanosoma brucei brucei; assay: Antitrypanosomal activity against Trypanosoma brucei brucei 427 bloodstream forms infected CHO-K1 cells expressing redox biosensor hGrx-roGFP2 assessed as induction of hGrx-roGFP2 oxidation at 77.5 to 310 nM after 1 hr by flow cytometric method; format: functional; in short: as §4
[26] = tested on: Trypanosoma brucei brucei; assay: Antitrypanosomal activity against Trypanosoma brucei brucei 427 bloodstream forms assessed as induction of membrane damage at 310 nM after 1 hr by propidium iodide dye based flow cytometry; format: functional; in short: as §6

| Structure (SMILES) | Activity (Leishmania infantum) | Activity (Trypanosoma cruzi) | Activity [1] | selectivity ratio [3] | EC50 [4] | further results |
| --- | --- | --- | --- | --- | --- | --- |
| Cc1nc(C(=O)Nc2nc(C(=O)O)cs2)cs1 | 102% | 104% | 96.6% | – | – | inhibition of growth at 5 µM [2]: 8.1% |
| CCOC(=O)c1csc(NC(=O)c2csc(NC(=O)c3csc(C)n3)n2)n1 | 110% | 102% | 112% | 10.5 | 5 µM | – |
| CCOC(=O)c1csc(NC(=O)c2csc(NC(=O)OC(C)(C)C)n2)n1 | 102% | 96.4% | 111% | 3.5 | 13.7 µM | – |
| CNCCNC(=O)CN1C(=O)Cc2c([nH]c3ccc(Br)cc23)-c2ccc(Cl)cc21 | 57.1% | – | 49.4% | – | – | – |
| CC(C)(C)OC(=O)Nc1nc(C(=O)Nc2nc(C(=O)Nc3nc(C(=O)O)cs3)cs2)cs1 | 116% | 112% | 112% | – | – | inhibition of growth at 5 µM [2]: 22.7% |
| O=c1[nH]c2cc3no[n+]([O-])c3cc2[nH]1 | – | 64.9% | – | – | – | – |
| CC(=O)Nc1nc(C(=O)Nc2nc(C(=O)Nc3nc(C(=O)O)cs3)cs2)cs1 | 83.6% | 102% | 103% | – | – | Activity [5]: inactive; growth inhibition (GI) [2]: inactive |
| CCOC(=O)c1csc(NC(=O)c2csc(C)n2)n1 | 98.5% | 99.7% | 95.2% | – | – | growth inhibition (GI) [2]: inactive |
| OO [HYDROGEN PEROXIDE] | – | – | – | – | – | Activity [6]: 25%; Activity [7]: inactive |
| CC(=O)Nc1nc(C(=O)Nc2nc(C(=O)O)cs2)cs1 | 102% | 99% | 108% | – | – | inhibition of growth at 5 µM [2]: 20% |
| CCOC(=O)c1csc(NC(=O)c2csc(N)n2)n1 | 89.5% | 97.5% | 111% | – | – | inhibition of growth at 5 µM [2]: 25.6% |
| O[C@H](CS)[C@H](O)CS | – | – | – | – | – | Activity [8]: inactive |
| CC1=CC(=O)c2ccccc2C1=O [MENADIONE] | – | – | – | – | – | Activity [9]: inactive; Activity [6]: 70%; Activity [7]: inactive; Activity [8]: 21% |
| CCOC(=O)c1csc(NC(=O)c2csc(NC(=O)c3csc(N)n3)n2)n1 | 99.8% | 96.2% | 100% | 19.6 | 5.5 µM | – |
| CCOC(=O)c1csc(NC(=O)c2csc(NC(C)=O)n2)n1 | 82.8% | 98.1% | 102% | 7.4 | 9.6 µM | – |
| CCOC(=O)c1csc(NC(=O)c2csc(NC(=O)c3csc(NC(C)=O)n3)n2)n1 | 105% | 96.3% | 93.7% | 29.1 | 5.4 µM | – |
| CCOC(=O)c1csc(NC(=O)c2csc(NC(=O)c3csc(NC(=O)OC(C)(C)C)n3)n2)n1 | 106% | 126% | 120% | 16.5 | 0.31 µM | Activity [10]: Tde; Activity [11]: 40 - 67%; Activity [12]: 80%; Activity [13]: inactive; Activity [14]: 50%; Activity [15]: 87%; Activity [16]: Active; Activity [17]: 10%; Activity [18]: 80 - 90%; Activity [19]: inactive; Activity [20]: inactive; Activity [21]: inactive; fold change (FC) [22]: >3; Activity [23]: 47%; Activity [24]: inactive; Activity [25]: 10%; Activity [26]: 10% |
| CC1CS(=O)(=O)CCN1/N=C/c1ccc([N+](=O)[O-])o1 (stereo not drawn) [NIFURTIMOX] | – | – | – | 10 | 15 µM | – |
| CC(C)(C)OC(=O)Nc1nc(C(=O)Nc2nc(C(=O)O)cs2)cs1 | 89.9% | 105% | 100% | – | – | inhibition of growth at 5 µM [2]: 10.8% |
